{"source": "ChEMBL document CHEMBL1155120", "about": "“Synthesis of 4-oxo-4,7-dihydrofuro[2,3-b]pyridine-5-carboxamides with broad-spectrum human herpesvirus polymerase inhibition” (Bioorg Med Chem Lett, 2008)", "key": {"[1]": {"assay": "Inhibition of HCMV DNA polymerase by scintillation proximity assay", "parameters": "species or system Human betaherpesvirus 5", "method_in_brief": "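Scintillation proximity assay with purified HCMV DNA polymerase, measuring incorporation of ³H-labelled nucleotide into template-primer. IC50 values are means of at least two experiments, with standard deviation where given.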"}, "[2]": {"assay": "Cytotoxicity against HFF cells after 3 days by neutral red dye uptake assay", "assay_type": "cell-based", "conditions": "human", "method_in_brief": "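Uninfected, replicating HFF cells were seeded as subconfluent monolayers and exposed to compound for 3 days.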"}, "[3]": {"assay": "Inhibition of VZV DNA polymerase by scintillation proximity assay", "parameters": "species or system Human alphaherpesvirus 3"}, "[4]": {"assay": "Inhibition of human polymerase alpha by scintillation proximity assay"}, "[5]": {"system": "Human alphaherpesvirus 1", "assay": "Antiviral activity against HSV1 KOS by plaque reduction assay", "assay_type": "functional, organism-based", "conditions": "Human alphaherpesvirus 1, KOS", "method_in_brief": "(§1)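 Plaque reduction assays used HCMV Davis strain and HSV-1 KOS strain. IC50 values are means of at least two experiments, with standard deviation where given.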"}, "[6]": {"assay": "Inhibition of human polymerase delta by scintillation proximity assay"}, "[7]": {"biological_target": "T1, DNA polymerase catalytic subunit (Human herpesvirus 1 (strain KOS) (HHV-1) (Human herpes simplex virus1), UniProt P04292)", "T1 sequence (P04292 whole entry)": "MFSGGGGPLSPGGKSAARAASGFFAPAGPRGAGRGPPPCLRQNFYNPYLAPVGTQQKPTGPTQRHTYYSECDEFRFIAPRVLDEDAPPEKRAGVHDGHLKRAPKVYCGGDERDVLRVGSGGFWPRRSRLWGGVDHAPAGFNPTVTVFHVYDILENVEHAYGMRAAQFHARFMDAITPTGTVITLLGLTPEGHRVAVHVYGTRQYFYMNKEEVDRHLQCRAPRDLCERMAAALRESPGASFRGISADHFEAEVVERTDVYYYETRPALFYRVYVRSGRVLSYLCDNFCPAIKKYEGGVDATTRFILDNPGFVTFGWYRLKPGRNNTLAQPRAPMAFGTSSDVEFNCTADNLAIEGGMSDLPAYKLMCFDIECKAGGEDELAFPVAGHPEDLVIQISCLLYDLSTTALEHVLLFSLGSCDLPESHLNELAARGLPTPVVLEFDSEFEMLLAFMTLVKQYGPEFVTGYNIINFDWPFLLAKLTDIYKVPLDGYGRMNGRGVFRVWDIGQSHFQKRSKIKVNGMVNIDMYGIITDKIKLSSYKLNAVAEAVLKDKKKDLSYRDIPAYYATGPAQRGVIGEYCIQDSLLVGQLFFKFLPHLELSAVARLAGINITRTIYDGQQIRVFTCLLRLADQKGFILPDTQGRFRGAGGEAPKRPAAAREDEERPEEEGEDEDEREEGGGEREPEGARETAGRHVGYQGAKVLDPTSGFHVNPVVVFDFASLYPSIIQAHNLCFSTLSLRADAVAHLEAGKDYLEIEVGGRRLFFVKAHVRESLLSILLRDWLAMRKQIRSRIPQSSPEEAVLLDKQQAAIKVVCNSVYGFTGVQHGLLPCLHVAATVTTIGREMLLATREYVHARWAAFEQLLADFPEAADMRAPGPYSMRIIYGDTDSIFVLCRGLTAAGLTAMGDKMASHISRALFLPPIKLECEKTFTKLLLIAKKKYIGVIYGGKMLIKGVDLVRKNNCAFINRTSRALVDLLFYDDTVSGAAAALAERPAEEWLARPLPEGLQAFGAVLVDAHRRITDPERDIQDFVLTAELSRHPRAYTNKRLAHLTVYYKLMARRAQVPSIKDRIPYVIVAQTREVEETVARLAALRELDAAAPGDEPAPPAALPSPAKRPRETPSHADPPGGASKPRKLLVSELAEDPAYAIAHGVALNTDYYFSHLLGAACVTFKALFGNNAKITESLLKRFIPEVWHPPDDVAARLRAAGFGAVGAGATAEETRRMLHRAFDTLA", "assay": "Inhibition of HSV1 DNA polymerase by scintillation proximity assay", "parameters": "species or system Human alphaherpesvirus 1"}, "[8]": {"system": "Human alphaherpesvirus 3", "assay": "Antiviral activity against VZV Webster by plaque reduction assay", "assay_type": "functional, organism-based", "conditions": "Human alphaherpesvirus 3, Webster"}, "[9]": {"assay": "Inhibition of human polymerase gamma by scintillation proximity assay"}, "[10]": {"system": "Human betaherpesvirus 5", "assay": "Antiviral activity against HCMV Davis by plaque reduction assay", "assay_type": "functional, organism-based", "conditions": "Human betaherpesvirus 5, Davis", "method_in_brief": "as §1"}, "[11]": {"system": "Human gammaherpesvirus 4", "assay": "Antiviral activity against EBV lytic replication in GG68 cells after 72 hrs by Southern blot analysis", "assay_type": "functional, organism-based", "conditions": "human gammaherpesvirus 4, GG68, 72 h"}, "[12]": {"assay": "Aqueous solubility of the compound", "assay_type": "physicochemical"}, "[13]": {"assay": "Oral bioavailability in rat", "assay_type": "ADME, organism-based", "conditions": "in vivo", "method_in_brief": "(§2)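 Dosing was intravenous at 5 mg/kg and oral at 15 mg/kg. The vehicle was 80/20 PEG400/0.01 M methanesulfonic acid.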"}, "[14]": {"assay": "Oral bioavailability in dog", "assay_type": "ADME, organism-based, Canis lupus familiaris", "conditions": "in vivo", "method_in_brief": "as §2"}}}
{"smiles": "CN(Cc1cc2c(=O)c(C(=O)NCc3ccc(C(F)(F)F)cc3)cn(C)c2o1)C[C@@H](O)c1ccco1", "values": [{"measurement": "IC50", "setting": "[1]", "result": 6450, "unit": "nM"}]}
{"smiles": "CN(Cc1cc2c(=O)c(C(=O)NCc3ccccc3)cn(C)c2o1)C[C@@H](O)c1ccco1", "values": [{"measurement": "IC50", "setting": "[1]", "result": 11400, "unit": "nM"}]}
{"smiles": "CN(Cc1cc2c(=O)c(C(=O)NCc3ccc(Cl)cc3)cn(C)c2o1)C[C@@H](O)c1ccccn1", "values": [{"measurement": "CC50 at 72 h", "setting": "[2]", "result": "> 100000", "unit": "nM"}, {"measurement": "IC50", "setting": "[3]", "result": 100, "unit": "nM"}, {"measurement": "IC50", "setting": "[4]", "result": "> 20000", "unit": "nM"}, {"measurement": "IC50", "setting": "[5]", "result": 5400, "unit": "nM"}, {"measurement": "IC50", "setting": "[6]", "result": "> 20000", "unit": "nM"}, {"measurement": "IC50", "setting": "[7]", "result": 350, "unit": "nM"}, {"measurement": "IC50", "setting": "[1]", "result": 220, "unit": "nM"}, {"measurement": "IC50", "setting": "[8]", "result": 90, "unit": "nM"}, {"measurement": "IC50", "setting": "[9]", "result": "> 20000", "unit": "nM"}, {"measurement": "IC50", "setting": "[10]", "result": 170, "unit": "nM"}]}
{"smiles": "CN(Cc1cc2c(=O)c(C(=O)NCc3ccc(F)cc3)cn(C)c2o1)C[C@@H](O)c1ccco1", "values": [{"measurement": "IC50", "setting": "[1]", "result": 610, "unit": "nM"}]}
{"smiles": "Cc1ccc(CNC(=O)c2cn(C)c3oc(CN(C)C[C@@H](O)c4ccco4)cc3c2=O)cc1", "values": [{"measurement": "IC50", "setting": "[1]", "result": 3140, "unit": "nM"}]}
{"smiles": "CN(Cc1cc2c(=O)c(C(=O)NCc3ccc(Cl)cc3)cn(C)c2o1)C[C@@H](O)c1ncccn1", "values": [{"measurement": "IC50", "setting": "[1]", "result": 170, "unit": "nM"}, {"measurement": "IC50", "setting": "[10]", "result": 360, "unit": "nM"}]}
{"smiles": "CN(Cc1cc2c(=O)c(C(=O)NCc3ccc(Cl)cc3)cn(CCc3ccccc3)c2o1)C[C@@H](O)c1ccco1", "values": [{"measurement": "IC50", "setting": "[1]", "result": 690, "unit": "nM"}]}
{"smiles": "CCN(CC)CCn1cc(C(=O)NCc2ccc(Cl)cc2)c(=O)c2cc(CN(C)C[C@@H](O)c3ccco3)oc21", "values": [{"measurement": "IC50", "setting": "[1]", "result": 3920, "unit": "nM"}]}
{"smiles": "CN(Cc1cc2c(=O)c(C(=O)NCc3ccc(Cl)cc3)cn(C)c2o1)C[C@@H](O)c1cnccn1", "values": [{"measurement": "IC50", "setting": "[1]", "result": 220, "unit": "nM"}, {"measurement": "IC50", "setting": "[10]", "result": 28, "unit": "nM"}]}
{"smiles": "CN(Cc1cc2c(=O)c(C(=O)NCc3ccc(Cl)cc3)cn(C)c2s1)C[C@@H](O)c1ccccn1", "values": [{"measurement": "IC50", "setting": "[11]", "result": 200, "unit": "nM"}]}
{"smiles": "CN(Cc1cc2c(=O)c(C(=O)NCc3ccc(Cl)cc3)cn(-c3ccccc3)c2o1)C[C@@H](O)c1ccco1", "values": [{"measurement": "IC50", "setting": "[1]", "result": 830, "unit": "nM"}]}
{"smiles": "CN(Cc1cc2c(=O)c(C(=O)NCc3ccc(Cl)cc3)cn(-c3ccccn3)c2o1)C[C@@H](O)c1ccco1", "values": [{"measurement": "IC50", "setting": "[1]", "result": 140, "unit": "nM"}, {"measurement": "IC50", "setting": "[10]", "result": 50, "unit": "nM"}]}
{"smiles": "CCCn1cc(C(=O)NCc2ccc(Cl)cc2)c(=O)c2cc(CN(C)C[C@@H](O)c3ccco3)oc21", "values": [{"measurement": "IC50", "setting": "[1]", "result": 1120, "unit": "nM"}]}
{"smiles": "CN(Cc1cc2c(=O)c(C(=O)NCc3ccc(Cl)cc3)cn(C)c2o1)C[C@@H](O)c1ccco1", "values": [{"measurement": "CC50 at 72 h", "setting": "[2]", "result": "> 100000", "unit": "nM"}, {"measurement": "solubility", "setting": "[12]", "result": 60, "unit": "µM"}, {"measurement": "IC50", "setting": "[3]", "result": 78, "unit": "nM"}, {"measurement": "IC50", "setting": "[4]", "result": "> 20000", "unit": "nM"}, {"measurement": "IC50", "setting": "[5]", "result": 4300, "unit": "nM"}, {"measurement": "bioavailability", "setting": "[13]", "result": 67, "unit": "%"}, {"measurement": "IC50", "setting": "[6]", "result": "> 20000", "unit": "nM"}, {"measurement": "IC50", "setting": "[7]", "result": 220, "unit": "nM"}, {"measurement": "IC50", "setting": "[1]", "result": 76, "unit": "nM"}, {"measurement": "bioavailability", "setting": "[14]", "result": 76, "unit": "%"}, {"measurement": "IC50", "setting": "[8]", "result": 20, "unit": "nM"}, {"measurement": "IC50", "setting": "[9]", "result": "> 20000", "unit": "nM"}, {"measurement": "IC50", "setting": "[10]", "result": 26, "unit": "nM"}, {"measurement": "IC50", "setting": "[11]", "result": 400, "unit": "nM"}]}
{"smiles": "CCn1cc(C(=O)NCc2ccc(Cl)cc2)c(=O)c2cc(CN(C)C[C@@H](O)c3ccco3)oc21", "values": [{"measurement": "IC50", "setting": "[1]", "result": 510, "unit": "nM"}, {"measurement": "IC50", "setting": "[10]", "result": 700, "unit": "nM"}]}
{"smiles": "CN(Cc1cc2c(=O)c(C(=O)NCc3ccc(Cl)cc3)cn(C3CC3)c2o1)C[C@@H](O)c1ccco1", "values": [{"measurement": "IC50", "setting": "[1]", "result": 420, "unit": "nM"}, {"measurement": "IC50", "setting": "[10]", "result": 1200, "unit": "nM"}]}
{"smiles": "CN(Cc1cc2c(=O)c(C(=O)NCc3ccc(F)c(F)c3)cn(C)c2o1)C[C@@H](O)c1ccco1", "values": [{"measurement": "IC50", "setting": "[1]", "result": 1020, "unit": "nM"}]}
{"smiles": "CN(Cc1cc2c(=O)c(C(=O)NCc3ccc(Br)cc3)cn(C)c2o1)C[C@@H](O)c1ccco1", "values": [{"measurement": "IC50", "setting": "[1]", "result": 340, "unit": "nM"}]}
{"smiles": "Nc1nc2c(ncn2COCCO)c(=O)[nH]1", "note": "[ACYCLOVIR]", "values": [{"measurement": "CC50 at 72 h", "setting": "[2]", "result": "> 100000", "unit": "nM"}, {"measurement": "IC50", "setting": "[10]", "result": "> 20000", "unit": "nM"}]}
{"smiles": "O=C(O)P(=O)(O)O", "note": "[FOSCARNET]", "values": [{"measurement": "IC50", "setting": "[9]", "result": "< 280", "unit": "nM"}]}
{"smiles": "Nc1nc(O)c2ncn(COC(CO)CO)c2n1", "note": "[GANCICLOVIR]", "values": [{"measurement": "CC50 at 72 h", "setting": "[2]", "result": "> 100000", "unit": "nM"}]}
